ChEMBL document CHEMBL4393701, “Appendix A. dithioloquinolinethiones as new potential multitargeted antibacterial and antifungal agents: Synthesis, biological evaluation and molecular docking studies” (2019)
Converted amounts (≈) assume the structure as drawn.

Columns and labels:
[1] = system: Bacillus cereus; test: Bactericidal activity against Bacillus cereus clinical isolate incubated for 24 hrs followed by re-plating on tryptic soy broth; assay type: functional
Procedure, shortened: (§1)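 Bacteria were grown in tryptic soy broth, 1.0×10^4 CFU per well, with compounds in 5% DMSO at 0.001-1.0 mg/ml for 24 h at 37 °C. Then 10 µL was subcultured into fresh TSB. MBC is the lowest concentration showing no growth after subculture, taken as 99.5% kill of the original inoculum. Duplicates, repeated three times.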

[2] = system: Micrococcus flavus; test: Bactericidal activity against Micrococcus flavus ATCC 10240 incubated for 24 hrs followed by re-plating on tryptic soy broth; assay type: functional; details: ATCC 10240, 24 h; procedure, shortened: as §1
[3] = system: Aspergillus ochraceus; test: Fungicidal activity against Aspergillus ochraceus ATCC 12066 incubated for 72 hrs followed by sub-culturing on broth malt medium and measured after 72 hrs; assay type: functional; details: ATCC 12066, 72 h
Procedure, shortened: (§2)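 After 72 h exposure in malt broth, 2 µL from test wells was subcultured into wells holding 100 µL broth and incubated a further 72 h at 28 °C. MFC is the lowest concentration with no visible growth, taken as 99.5% kill of the original inoculum. Three independent experiments in duplicate.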

[4] = system: Staphylococcus aureus; test: Antibacterial activity against Staphylococcus aureus ATCC 6538 after 24 hrs by iodonitrotetrazolium chloride dye based microdilution method; assay type: functional; details: ATCC 6538, 24 h
Procedure, shortened: (§3)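 Fresh overnight cultures adjusted spectrophotometrically to 1×10^5 CFU/mL, giving 1.0×10^4 CFU per well in tryptic soy broth. Compounds were dissolved in 5% DMSO and tested at 0.001-1.0 mg/ml by serial dilution; 5% DMSO was the negative control. After 24 h at 37 °C, 0.2 mg/mL INT solution was added for 30 min at 37 °C and OD read at 655 nm. MIC is the lowest concentration giving significant growth inhibition versus the positive control. Duplicates, repeated three times.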

[5] = system: Aspergillus fumigatus; test: Antifungal activity against Aspergillus fumigatus ATCC 1022 after 72 hrs by microdilution technique; assay type: functional; details: ATCC 1022, 72 h
Procedure, shortened: (§4)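 Spores were washed off malt agar with 0.85% saline containing 0.1% Tween 80 and adjusted to about 1.0×10^5 per well. Compounds in 5% DMSO were serially diluted (0.001-1.0 mg/ml) in malt broth with inoculum. Plates were shaken at 160 rpm for 72 h at 28 °C. MIC is the lowest concentration without visible growth under a binocular microscope. Three independent experiments in duplicate.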

[6] = system: Aspergillus ochraceus; test: Antifungal activity against Aspergillus ochraceus ATCC 12066 after 72 hrs by microdilution technique; assay type: functional; details: ATCC 12066, 72 h; procedure, shortened: as §4
[7] = Antifungal activity against Penicillium funiculosum ATCC 36839 after 72 hrs by microdilution technique; assay type: functional; details: Talaromyces pinophilus, ATCC 36839, 72 h; procedure, shortened: as §4
[8] = system: Listeria monocytogenes; test: Antibacterial activity against Listeria monocytogenes NCTC 7973 after 24 hrs by iodonitrotetrazolium chloride dye based microdilution method; assay type: functional; details: NCTC 7973, 24 h; procedure, shortened: as §3
[9] = system: Enterobacter cloacae; test: Bactericidal activity against Enterobacter cloacae incubated for 24 hrs followed by re-plating on tryptic soy broth; assay type: functional; procedure, shortened: as §1
[10] = system: Escherichia coli; test: Antibacterial activity against Escherichia coli ATCC 35210 after 24 hrs by iodonitrotetrazolium chloride dye based microdilution method; assay type: functional; details: ATCC 35210, 24 h; procedure, shortened: as §3
[11] = system: Aspergillus versicolor; test: Fungicidal activity against Aspergillus versicolor ATCC 11730 incubated for 72 hrs followed by sub-culturing on broth malt medium and measured after 72 hrs; assay type: functional; details: ATCC 11730, 72 h; procedure, shortened: as §2
[12] = system: Penicillium ochrochloron; test: Fungicidal activity against Penicillium ochrochloron ATCC 9112 incubated for 72 hrs followed by sub-culturing on broth malt medium and measured after 72 hrs; assay type: functional; details: ATCC 9112, 72 h; procedure, shortened: as §2
[13] = system: Staphylococcus aureus; test: Bactericidal activity against Staphylococcus aureus ATCC 6538 incubated for 24 hrs followed by re-plating on tryptic soy broth; assay type: functional; details: ATCC 6538, 24 h; procedure, shortened: as §1
[14] = system: Salmonella typhimurium; test: Antibacterial activity against Salmonella typhimurium ATCC 13311 after 24 hrs by iodonitrotetrazolium chloride dye based microdilution method; assay type: functional, Salmonella enterica subsp. enterica serovar Typhimurium; details: Salmonella enterica, ATCC 13311, 24 h; procedure, shortened: as §3
[15] = system: Enterobacter cloacae; test: Antibacterial activity against Enterobacter cloacae clinical isolate after 24 hrs by iodonitrotetrazolium chloride dye based microdilution method; assay type: functional; procedure, shortened: as §3
[16] = system: Salmonella typhimurium; test: Bactericidal activity against Salmonella typhimurium ATCC 13311 incubated for 24 hrs followed by re-plating on tryptic soy broth; assay type: functional, Salmonella enterica subsp. enterica serovar Typhimurium; details: Salmonella enterica, ATCC 13311, 24 h; procedure, shortened: as §1
[17] = system: Escherichia coli; test: Bactericidal activity against Escherichia coli ATCC 35210 incubated for 24 hrs followed by re-plating on tryptic soy broth; assay type: functional; details: ATCC 35210, 24 h; procedure, shortened: as §1
[18] = system: Trichoderma viride; test: Antifungal activity against Trichoderma viride IAM 5061 after 72 hrs by microdilution technique; assay type: functional; details: IAM 5061, 72 h; procedure, shortened: as §4
[19] = system: Penicillium cyclopium; test: Antifungal activity against Penicillium verrucosum var. cyclopium food isolate after 72 hrs by microdilution technique; assay type: functional; procedure, shortened: as §4
[20] = system: Pseudomonas aeruginosa; test: Antibacterial activity against Pseudomonas aeruginosa ATCC 27853 after 24 hrs by iodonitrotetrazolium chloride dye based microdilution method; assay type: functional; details: ATCC 27853, 24 h; procedure, shortened: as §3
[21] = Fungicidal activity against Penicillium funiculosum ATCC 36839 incubated for 72 hrs followed by sub-culturing on broth malt medium and measured after 72 hrs; assay type: functional; details: Talaromyces pinophilus, ATCC 36839, 72 h; procedure, shortened: as §2
[22] = system: Bacillus cereus; test: Antibacterial activity against Bacillus cereus clinical isolate after 24 hrs by iodonitrotetrazolium chloride dye based microdilution assay; assay type: functional; procedure, shortened: as §3
[23] = system: Pseudomonas aeruginosa; test: Bactericidal activity against Pseudomonas aeruginosa ATCC 27853 incubated for 24 hrs followed by re-plating on tryptic soy broth; assay type: functional; details: ATCC 27853, 24 h; procedure, shortened: as §1
[24] = system: Trichoderma viride; test: Fungicidal activity against Trichoderma viride IAM 5061 incubated for 72 hrs followed by sub-culturing on broth malt medium and measured after 72 hrs; assay type: functional; details: IAM 5061, 72 h; procedure, shortened: as §2
[25] = system: Listeria monocytogenes; test: Bactericidal activity against Listeria monocytogenes NCTC 7973 incubated for 24 hrs followed by re-plating on tryptic soy broth; assay type: functional; details: NCTC 7973, 24 h; procedure, shortened: as §1
[26] = system: Aspergillus fumigatus; test: Fungicidal activity against Aspergillus fumigatus ATCC 1022 incubated for 72 hrs followed by sub-culturing on broth malt medium and measured after 72 hrs; assay type: functional; details: ATCC 1022, 72 h; procedure, shortened: as §2
[27] = system: Penicillium cyclopium; test: Fungicidal activity against Penicillium verrucosum var. cyclopium food isolate incubated for 72 hrs followed by sub-culturing on broth malt medium and measured after 72 hrs; assay type: functional; procedure, shortened: as §2
[28] = system: Micrococcus flavus; test: Antibacterial activity against Micrococcus flavus ATCC 10240 after 24 hrs by iodonitrotetrazolium chloride dye based microdilution method; assay type: functional; details: ATCC 10240, 24 h; procedure, shortened: as §3
[29] = system: Aspergillus niger; test: Fungicidal activity against Aspergillus niger ATCC 6275 incubated for 72 hrs followed by sub-culturing on broth malt medium and measured after 72 hrs; assay type: functional; details: ATCC 6275, 72 h; procedure, shortened: as §2
[30] = system: Penicillium ochrochloron; test: Antifungal activity against Penicillium ochrochloron ATCC 9112 after 72 hrs by microdilution technique; assay type: functional; details: ATCC 9112, 72 h; procedure, shortened: as §4
[31] = system: Aspergillus niger; test: Antifungal activity against Aspergillus niger ATCC 6275 after 72 hrs by microdilution technique; assay type: functional; details: ATCC 6275, 72 h; procedure, shortened: as §4
[32] = system: Aspergillus versicolor; test: Antifungal activity against Aspergillus versicolor ATCC 11730 after 72 hrs by microdilution method; assay type: functional; details: ATCC 11730, 72 h; procedure, shortened: as §4

Compound | MBC [1] | MBC [2] | MFC [3] | MIC [4] | MIC [5] | MIC [6] | MIC [7] | MIC [8] | MBC [9] | MIC [10] | MFC [11] | MFC [12] | MBC [13] | MIC [14] | MIC [15] | MBC [16] | MBC [17] | MIC [18] | MIC [19] | MIC [20] | also measured
Cc1ccc2c(c1)-c1c(ssc1=S)C(C)(C)N2C(=O)c1cccnc1 | 0.6 µM (≈ 0.231 µg/mL) | 0.6 µM (≈ 0.231 µg/mL) | 31.2 ×10⁻² mM | 0.3 µM (≈ 0.115 µg/mL) | 7.8 ×10⁻² mM | 14.6 ×10⁻² mM | 15.6 ×10⁻² mM | 0.3 µM (≈ 0.115 µg/mL) | 0.6 µM (≈ 0.231 µg/mL) | 12.1 µM (≈ 4.65 µg/mL) | 15.6 ×10⁻² mM | 15.6 ×10⁻² mM | 0.6 µM (≈ 0.231 µg/mL) | 0.3 µM (≈ 0.115 µg/mL) | 0.3 µM (≈ 0.115 µg/mL) | 0.6 µM (≈ 0.231 µg/mL) | 0.6 µM (≈ 0.231 µg/mL) | 1.04 ×10⁻² mM | 7.8 ×10⁻² mM | 0.3 µM (≈ 0.115 µg/mL) | MFC [21]: 31.2 ×10⁻² mM; MIC [22]: 12.1 µM (≈ 4.65 µg/mL); MBC [23]: 0.6 µM (≈ 0.231 µg/mL); MFC [24]: 2.08 ×10⁻² mM; MBC [25]: 0.6 µM (≈ 0.231 µg/mL); MFC [26]: 15.6 ×10⁻² mM; MFC [27]: 15.6 ×10⁻² mM; MIC [28]: 12.1 µM (≈ 4.65 µg/mL); MFC [29]: 7.8 ×10⁻² mM; MIC [30]: 7.8 ×10⁻² mM; MIC [31]: 1.56 ×10⁻² mM; MIC [32]: 7.8 ×10⁻² mM
CC1(C)S[C@@H]2[C@H](NC(=O)[C@H](N)c3ccccc3)C(=O)N2[C@H]1C(=O)O [AMPICILLIN] | 372 µM (≈ 130 µg/mL) | 372 µM (≈ 130 µg/mL) | – | 248 µM (≈ 86.7 µg/mL) | – | – | – | 372 µM (≈ 130 µg/mL) | 1240 µM (≈ 433 µg/mL) | 744 µM (≈ 260 µg/mL) | – | – | 372 µM (≈ 130 µg/mL) | 248 µM (≈ 86.7 µg/mL) | 744 µM (≈ 260 µg/mL) | 380 µM (≈ 133 µg/mL) | 1240 µM (≈ 433 µg/mL) | – | – | 372 µM (≈ 130 µg/mL) | MIC [22]: 248 µM (≈ 86.7 µg/mL); MBC [23]: 492 µM (≈ 172 µg/mL); MBC [25]: 744 µM (≈ 260 µg/mL); MIC [28]: 248 µM (≈ 86.7 µg/mL)
c1ccc(-c2ccc(C(c3ccccc3)n3ccnc3)cc2)cc1 (stereo unspecified) [BIFONAZOLE] | – | – | 80 ×10⁻² mM | – | 48 ×10⁻² mM | 48 ×10⁻² mM | 48 ×10⁻² mM | – | – | – | 64 ×10⁻² mM | 80 ×10⁻² mM | – | – | – | – | – | 64 ×10⁻² mM | 48 ×10⁻² mM | – | MFC [21]: 64 ×10⁻² mM; MFC [24]: 80 ×10⁻² mM; MFC [26]: 64 ×10⁻² mM; MFC [27]: 64 ×10⁻² mM; MFC [29]: 64 ×10⁻² mM; MIC [30]: 64 ×10⁻² mM; MIC [31]: 48 ×10⁻² mM; MIC [32]: 48 ×10⁻² mM
CC(=O)N1CCN(c2ccc(OCC3COC(Cn4ccnc4)(c4ccc(Cl)cc4Cl)O3)cc2)CC1 (stereo unspecified) [KETOCONAZOLE] | – | – | 95 ×10⁻² mM | – | 38 ×10⁻² mM | 38 ×10⁻² mM | 380 ×10⁻² mM | – | – | – | 380 ×10⁻² mM | 95 ×10⁻² mM | – | – | – | – | – | 475 ×10⁻² mM | 38 ×10⁻² mM | – | MFC [21]: 380 ×10⁻² mM; MFC [24]: 570 ×10⁻² mM; MFC [26]: 95 ×10⁻² mM; MFC [27]: 57 ×10⁻² mM; MFC [29]: 95 ×10⁻² mM; MIC [30]: 38 ×10⁻² mM; MIC [31]: 38 ×10⁻² mM; MIC [32]: 285 ×10⁻² mM
CN[C@@H]1[C@H](O[C@H]2[C@H](O[C@H]3[C@H](O)[C@@H](O)[C@H](N=C(N)N)[C@@H](O)[C@@H]3N=C(N)N)O[C@@H](C)[C@]2(O)C=O)O[C@@H](CO)[C@H](O)[C@H]1O [STREPTOMYCIN] | 86 µM (≈ 50 µg/mL) | 172 µM (≈ 100 µg/mL) | – | 172 µM (≈ 100 µg/mL) | – | – | – | 258 µM (≈ 150 µg/mL) | 344 µM (≈ 200 µg/mL) | 270 µM (≈ 157 µg/mL) | – | – | 344 µM (≈ 200 µg/mL) | 43 µM (≈ 25 µg/mL) | 270 µM (≈ 157 µg/mL) | 86 µM (≈ 50 µg/mL) | 344 µM (≈ 200 µg/mL) | – | – | 172 µM (≈ 100 µg/mL) | MIC [22]: 43 µM (≈ 25 µg/mL); MBC [23]: 344 µM (≈ 200 µg/mL); MBC [25]: 516 µM (≈ 300 µg/mL); MIC [28]: 86 µM (≈ 50 µg/mL)
